How the values were obtained:
Cyperus iria [1] = assay: Post-emergence herbicidal activity against Cyperus iria assessed as growth inhibition at 37.5 g ai/ha measured 15 days post compound treatment under green house conditions; type: functional; details: 360 h, read-out: GI
How it was run: (§1)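 Compounds formulated as 100 g/L emulsifiable concentrate (DMF solvent, Tween-80 emulsifier), diluted with water, sprayed post-emergence on pot-grown weeds in clay soil (pH 6.5, 1.6% organic matter). Seeds sown 1-3 cm deep, grown at 15-30 °C. Dicots were treated at the 2-leaf stage and monocots at the 1-leaf stage. Untreated and DMF-treated controls were included. Injury was rated visually 15 days after treatment.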

Chenopodium album [2] = assay: Post-emergence herbicidal activity against Chenopodium album assessed as growth inhibition at 37.5 g ai/ha measured 15 days post compound treatment under green house conditions; type: functional; details: 360 h, read-out: GI; how it was run: as §1
Rumex acetosa [3] = assay: Post-emergence herbicidal activity against Rumex acetosa assessed as growth inhibition at 37.5 g ai/ha measured 15 days post compound treatment under green house conditions; type: functional; details: 360 h, read-out: GI; how it was run: as §1
Amaranthus retroflexus [4] = assay: Post-emergence herbicidal activity against Amaranthus retroflexus assessed as growth inhibition at 75 g ai/ha measured 15 days post compound treatment under green house conditions; type: functional; details: 360 h, read-out: GI; how it was run: as §1
Amaranthus retroflexus [5] = assay: Post-emergence herbicidal activity against Amaranthus retroflexus assessed as growth inhibition at 37.5 g ai/ha measured 15 days post compound treatment under green house conditions; type: functional; details: 360 h, read-out: GI; how it was run: as §1
Rumex acetosa [6] = assay: Post-emergence herbicidal activity against Rumex acetosa assessed as growth inhibition at 75 g ai/ha measured 15 days post compound treatment under green house conditions; type: functional; details: 360 h, read-out: GI; how it was run: as §1
Galium aparine [7] = assay: Post-emergence herbicidal activity against Galium aparine assessed as growth inhibition at 75 g ai/ha measured 15 days post compound treatment under green house conditions; type: functional; details: 360 h, read-out: GI; how it was run: as §1
Eclipta prostrata [8] = assay: Post-emergence herbicidal activity against Eclipta prostrata assessed as growth inhibition at 37.5 g ai/ha measured 15 days post compound treatment under green house conditions; type: functional; details: 360 h, read-out: GI; how it was run: as §1
[9] = target: T1, Acetolactate synthase, chloroplastic (Arabidopsis thaliana, UniProt P17597)
T1 sequence (P17597 whole entry): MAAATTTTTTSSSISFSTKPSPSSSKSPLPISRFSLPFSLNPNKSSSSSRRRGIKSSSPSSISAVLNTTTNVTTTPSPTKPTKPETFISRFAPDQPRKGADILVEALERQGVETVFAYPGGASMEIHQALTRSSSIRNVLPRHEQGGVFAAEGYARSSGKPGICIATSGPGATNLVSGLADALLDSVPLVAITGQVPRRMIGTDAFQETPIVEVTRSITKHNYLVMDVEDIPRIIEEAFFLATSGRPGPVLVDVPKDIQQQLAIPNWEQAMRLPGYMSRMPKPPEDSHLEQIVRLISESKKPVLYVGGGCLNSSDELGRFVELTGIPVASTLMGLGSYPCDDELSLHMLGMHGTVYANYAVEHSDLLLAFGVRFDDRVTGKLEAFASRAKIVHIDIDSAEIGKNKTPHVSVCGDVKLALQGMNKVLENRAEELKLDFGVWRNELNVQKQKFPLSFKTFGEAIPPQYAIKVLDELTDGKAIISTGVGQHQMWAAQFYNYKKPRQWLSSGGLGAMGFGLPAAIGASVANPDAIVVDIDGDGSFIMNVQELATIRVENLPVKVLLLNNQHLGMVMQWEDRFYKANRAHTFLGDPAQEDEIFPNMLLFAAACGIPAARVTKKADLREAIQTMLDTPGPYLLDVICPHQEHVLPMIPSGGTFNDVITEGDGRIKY

Galium aparine [10] = assay: Post-emergence herbicidal activity against Galium aparine assessed as growth inhibition at 150 g ai/ha measured 15 days post compound treatment under green house conditions; type: functional; details: 360 h, read-out: GI; how it was run: as §1
Rumex acetosa [11] = assay: Post-emergence herbicidal activity against Rumex acetosa assessed as growth inhibition at 150 g ai/ha measured 15 days post compound treatment under green house conditions; type: functional; details: 360 h, read-out: GI; how it was run: as §1
Cyperus iria [12] = assay: Post-emergence herbicidal activity against Cyperus iria assessed as growth inhibition at 150 g ai/ha measured 15 days post compound treatment under green house conditions; type: functional; details: 360 h, read-out: GI; how it was run: as §1
Digitaria sanguinalis = assay: Post-emergence herbicidal activity against Digitaria sanguinalis (hairy crabgrass) assessed as growth inhibition at 150 g ai/ha measured 15 days post compound treatment under green house conditions; type: functional; details: 360 h, read-out: GI; how it was run: as §1
Amaranthus retroflexus [13] = assay: Post-emergence herbicidal activity against Amaranthus retroflexus assessed as growth inhibition at 150 g ai/ha measured 15 days post compound treatment under green house conditions; type: functional; details: 360 h, read-out: GI; how it was run: as §1
Cerastium arvense [14] = assay: Post-emergence herbicidal activity against Cerastium arvense assessed as growth inhibition at 150 g ai/ha measured 15 days post compound treatment under green house conditions; type: functional; details: 360 h, read-out: GI; how it was run: as §1
Galium aparine [15] = assay: Post-emergence herbicidal activity against Galium aparine assessed as growth inhibition at 37.5 g ai/ha measured 15 days post compound treatment under green house conditions; type: functional; details: 360 h, read-out: GI; how it was run: as §1
Chenopodium album [16] = assay: Post-emergence herbicidal activity against Chenopodium album assessed as growth inhibition at 150 g ai/ha measured 15 days post compound treatment under green house conditions; type: functional; details: 360 h, read-out: GI; how it was run: as §1
Cerastium arvense [17] = assay: Post-emergence herbicidal activity against Cerastium arvense assessed as growth inhibition at 37.5 g ai/ha measured 15 days post compound treatment under green house conditions; type: functional; details: 360 h, read-out: GI; how it was run: as §1
Polygonum humifusum [18] = assay: Post-emergence herbicidal activity against Polygonum humifusum assessed as growth inhibition at 150 g ai/ha measured 15 days post compound treatment under green house conditions; type: functional; details: 360 h, read-out: GI; how it was run: as §1
Cyperus iria [19] = assay: Post-emergence herbicidal activity against Cyperus iria assessed as growth inhibition at 75 g ai/ha measured 15 days post compound treatment under green house conditions; type: functional; details: 360 h, read-out: GI; how it was run: as §1
Echinochloa crus-galli = assay: Post-emergence herbicidal activity against Echinochloa crus-galli (barnyard grass) assessed as growth inhibition at 150 g ai/ha measured 15 days post compound treatment under green house conditions; type: functional; details: 360 h, read-out: GI; how it was run: as §1
Brassica juncea = assay: Post-emergence herbicidal activity against Brassica juncea assessed as growth inhibition at 150 g ai/ha measured 15 days post compound treatment under green house conditions; type: functional; details: 360 h, read-out: GI; how it was run: as §1
Eclipta prostrata [20] = assay: Post-emergence herbicidal activity against Eclipta prostrata assessed as growth inhibition at 75 g ai/ha measured 15 days post compound treatment under green house conditions; type: functional; details: 360 h, read-out: GI; how it was run: as §1
Polygonum humifusum [21] = assay: Post-emergence herbicidal activity against Polygonum humifusum assessed as growth inhibition at 75 g ai/ha measured 15 days post compound treatment under green house conditions; type: functional; details: 360 h, read-out: GI; how it was run: as §1
Chenopodium album [22] = assay: Post-emergence herbicidal activity against Chenopodium album assessed as growth inhibition at 75 g ai/ha measured 15 days post compound treatment under green house conditions; type: functional; details: 360 h, read-out: GI; how it was run: as §1
Poa annua = assay: Post-emergence herbicidal activity against Poa annua assessed as growth inhibition at 150 g ai/ha measured 15 days post compound treatment under green house conditions; type: functional; details: 360 h, read-out: GI; how it was run: as §1
Eclipta prostrata [23] = assay: Post-emergence herbicidal activity against Eclipta prostrata assessed as growth inhibition at 150 g ai/ha measured 15 days post compound treatment under green house conditions; type: functional; details: 360 h, read-out: GI; how it was run: as §1
Cerastium arvense [24] = assay: Post-emergence herbicidal activity against Cerastium arvense assessed as growth inhibition at 75 g ai/ha measured 15 days post compound treatment under green house conditions; type: functional; details: 360 h, read-out: GI; how it was run: as §1
Polygonum humifusum [25] = assay: Post-emergence herbicidal activity against Polygonum humifusum assessed as growth inhibition at 37.5 g ai/ha measured 15 days post compound treatment under green house conditions; type: functional; details: 360 h, read-out: GI; how it was run: as §1

SMILES | inhibition of growth at 37.5 g/ha (Cyperus iria [1]) [%] | inhibition of growth at 37.5 g/ha (Chenopodium album [2]) [%] | inhibition of growth at 37.5 g/ha (Rumex acetosa [3]) [%] | inhibition of growth at 75 g/ha (Amaranthus retroflexus [4]) [%] | inhibition of growth at 37.5 g/ha (Amaranthus retroflexus [5]) [%] | inhibition of growth at 75 g/ha (Rumex acetosa [6]) [%] | inhibition of growth at 75 g/ha (Galium aparine [7]) [%] | inhibition of growth at 37.5 g/ha (Eclipta prostrata [8]) [%] | Ki [9] [µM] | inhibition of growth at 150 g/ha (Galium aparine [10]) [%] | inhibition of growth at 150 g/ha (Rumex acetosa [11]) [%] | inhibition of growth at 150 g/ha (Cyperus iria [12]) [%] | inhibition of growth at 150 g/ha (Digitaria sanguinalis) [%] | inhibition of growth at 150 g/ha (Amaranthus retroflexus [13]) [%] | inhibition of growth at 150 g/ha (Cerastium arvense [14]) [%] | inhibition of growth at 37.5 g/ha (Galium aparine [15]) [%] | inhibition of growth at 150 g/ha (Chenopodium album [16]) [%] | inhibition of growth at 37.5 g/ha (Cerastium arvense [17]) [%] | inhibition of growth at 150 g/ha (Polygonum humifusum [18]) [%] | inhibition of growth at 75 g/ha (Cyperus iria [19]) [%] | also measured
Cc1ccn2nc(S(=O)(=O)Nc3c(F)cccc3F)nc2n1 | 50 | 50 | 50 | ≥ 90 | ≥ 90 | 50 | 50 | ≥ 90 | 0.36 | ≥ 80 | ≥ 80 | 50 | ≥ 80 | ≥ 90 | ≥ 90 | 50 | ≥ 90 | ≥ 90 | ≥ 90 | 50 | inhibition of growth at 150 g/ha (Echinochloa crus-galli): 50%; inhibition of growth at 150 g/ha (Brassica juncea): ≥ 90%; inhibition of growth at 75 g/ha (Eclipta prostrata [20]): ≥ 90%; inhibition of growth at 75 g/ha (Polygonum humifusum [21]): ≥ 90%; inhibition of growth at 75 g/ha (Chenopodium album [22]): ≥ 90%; inhibition of growth at 150 g/ha (Poa annua): 50%; inhibition of growth at 150 g/ha (Eclipta prostrata [23]): ≥ 90%; inhibition of growth at 75 g/ha (Cerastium arvense [24]): ≥ 90%; inhibition of growth at 37.5 g/ha (Polygonum humifusum [25]): ≥ 80%
COc1ccn2nc(S(=O)(=O)Nc3cccc(Cl)c3Cl)nc2n1 | 50 | < 50 | 50 | 50 | 50 | 50 | 50 | 50 | 14.8 | 50 | 50 | 50 | < 50 | ≥ 50 | < 50 | 50 | < 50 | < 50 | 50 | 50 | inhibition of growth at 150 g/ha (Echinochloa crus-galli): < 50%; inhibition of growth at 150 g/ha (Brassica juncea): ≥ 80%; inhibition of growth at 75 g/ha (Eclipta prostrata [20]): 50%; inhibition of growth at 75 g/ha (Polygonum humifusum [21]): 50%; inhibition of growth at 75 g/ha (Chenopodium album [22]): < 50%; inhibition of growth at 150 g/ha (Poa annua): < 50%; inhibition of growth at 150 g/ha (Eclipta prostrata [23]): ≥ 50%; inhibition of growth at 75 g/ha (Cerastium arvense [24]): < 50%; inhibition of growth at 37.5 g/ha (Polygonum humifusum [25]): 50%
